18 compounds from ChEMBL document CHEMBL1125553, “Bioisosteric replacement of the alpha-amino carboxylic acid functionality in 2-amino-5-phosphonopentanoic acid yields unique 3,4-diamino-3-cyclobutene-1,2-dione containing NMDA antagonists” (J Med Chem, 1992) can be followed below.

The target of data set [1] is Glutamate NMDA receptor. Briefly: Inhibition of [3H]CPP binding to rat N-methyl-D-aspartate glutamate receptor. Type of data set: protein-complex assay. The method in brief:
(§1)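 Rat brain crude synaptic membranes treated with 0.04% Triton X-100 and stored frozen at -70 °C. Before use they were thawed, washed once in Tris HCl buffer and resuspended at 0.3–0.5 mg protein/mL (Lowry). NMDA receptor affinity was measured as displacement of [3H]CPP binding to these membranes.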

The species entered for data set [2] is Mus musculus. Briefly: (§2) Effective dose against NMDA-induced lethality in male Swiss-albino mice. The settings on record: in vivo. Type of data set: ADME, organism-based.
Data set [3] deals with Glutamate NMDA receptor. The experiment in a line: The compound was tested for its affinity against N-methyl-D-aspartate glutamate receptor in rats using [3H]CPP as radioligand. In a few lines: as §1
The species named for a further data set is Rattus norvegicus. The experiment in a line: Ability to displace [3H]TCP from rat brain. Type of data set: functional.
Data set [4] concerns the target T1, Glutamate receptor ionotropic, AMPA (Rattus norvegicus, UniProt P19490+P19491+P19492+P19493). The experiment in a line: The compound was tested for its affinity against AMPA receptor in rats.
Data set [5] has as its target Glutamate receptor ionotropic, kainate. The experiment in a line: Compound was tested or its affinity against ionotropic glutamate receptor ionotropic kainate in rats.
Data set [6] has as its target T2, Glutamate NMDA receptor (Rattus norvegicus) (UniProt P35439+Q00959+Q00960+Q00961+Q62645+Q8VHN2+Q9R1M7). Briefly: The compound was tested for its affinity against N-methyl-D-aspartate glutamate receptor in rats using [3H]CPP as uM. The settings on record: concentration not given here. In a few lines: (§3)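 Rat brain crude synaptic membranes, Triton X-100 treated, frozen at -70 °C, thawed, washed once, resuspended in Tris HCl buffer at 0.3–0.5 mg protein/mL (Lowry). NMDA receptor affinity measured by displacement of [3H]CPP binding.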

Data set [7] is filed under the species Mus musculus. Briefly: Effective dose against NMDA-induced lethality in male Swiss-albino mice was determined at a concentration of 50 uM. Type of data set: organism-based. The settings on record: in vivo.
For data set [8], the target named is T2, Glutamate NMDA receptor (Rattus norvegicus). The experiment in a line: The compound was tested for the inhibition of N-methyl-D-aspartate glutamate receptor in rats using [3H]-CPP as uM. The settings on record: concentration not given here. In a few lines: as §3
Data set [9] shares this target. The experiment in a line: The compound was tested for the inhibition of N-methyl-D-aspartate glutamate receptor in rats using [3H]CPP as uM. The settings on record: concentration not given here. The method in brief:
as §3

For data set [10], the target named is T1, Glutamate receptor ionotropic, AMPA. Briefly: Compound was tested or its affinity against AMPA receptor in rats.
For data set [11], the species on record is Mus musculus. The data set is described as §2. Type of data set: functional.
For data set [12], the target named is Glutamate NMDA receptor. The experiment in a line: Compound tested for affinity towards N-methyl-D-aspartate glutamate receptor by measuring their ability to displace [3H]TCP from rat brain.

For orientation: IC50 means the concentration needed to halve the response being measured. The compound `CCOC(=O)C/N=c1\c(O)c(O)c1=N` registered a half-inhibitory concentration (IC50) on Glutamate NMDA receptor [1] of 190 µM.

On to `N[C@@H](Cn1oc(=O)[nH]c1=O)C(=O)O` [QUISQUALATE], for which the half-inhibitory concentration (IC50) at Glutamate NMDA receptor [1] was above 100 µM. Usually ED50 stands for the dose at which the effect has come halfway, by size or by number of responders. Compound `Nc1c(NCCCP(=O)(O)O)c(=O)c1=O` came in with an ED50 in the data set filed under Mus musculus [2] above 100 mg/kg. The compound further displayed an IC50 on Glutamate NMDA receptor [3] of 2.6 µM. Consider `Nc1c(NCCC(=O)O)c(=O)c1=O`, for which the IC50 in the data set listed under Rattus norvegicus was found to be 941 µM. On to `Nc1c(NCP(=O)(O)O)c(=O)c1=O`, for which the ED50 in the data set filed under Mus musculus [2] was above 100 mg/kg. The compound also gave an IC50 on Glutamate NMDA receptor [3] above 10 µM. As to `Nc1c(NCCn2oc(=O)[nH]c2=O)c(=O)c1=O`, the half-inhibitory concentration (IC50) in data set [4] is above 100 µM; at Glutamate NMDA receptor [1], 5.2 µM; in data set [5], above 100 µM.

On Glutamate NMDA receptor [1], `NS(=O)(=O)c1cccc2c1c([N+](=O)[O-])cc1nc(O)c(O)nc12` [NBQX] registered an IC50 above 10 µM. Broadly, the inhibition is the drop in the measured response relative to a control, in per cent. A low value points to a weak effect. Compound `Nc1c(NCCCCP(=O)(O)O)c(=O)c1=O` returned an inhibition in [6] of 68%. Also, the ED50 in the data set filed under Mus musculus [2] is above 30 mg/kg. One may read the Inhibition as the drop in the measured response relative to a control, in per cent. A high value points to a response far below the control. `CN(CCP(=O)(O)O)c1c(N)c(=O)c1=O` returned an Inhibition in the data set listed under Mus musculus [7] of 50%. In addition, on Glutamate NMDA receptor [3], the half-inhibitory concentration (IC50) was determined as 1 µM. For `Nc1c(NCCP(=O)(O)O)c(=O)c1=O`, in the data set listed under Mus musculus [2], the ED50 worked out at 29 mg/kg. Moreover, the IC50 on Glutamate NMDA receptor [3] came to 0.47 µM.

Compound `C/N=c1\c(O)c(O)\c1=N/CCC(=O)O` registered an IC50 on Glutamate NMDA receptor [1] of 20 µM. Consider `Nc1c(N(CC(=O)O)Cc2ccccc2)c(=O)c1=O`, for which the concentration for half-maximal inhibition (IC50) in data set [4] and in data set [5] was above 100 µM throughout. Besides, in data set [8], the inhibition came to 50%.

With `Nc1c(NCC(=O)O)c(=O)c1=O`, the IC50 in data set [4] and in [5] was above 100 µM throughout.

On to `C=C(C)CN(CC(=O)O)c1c(N)c(=O)c1=O`, for which the inhibition in data set [9] was found to be 46%. In addition, the IC50 in data set [4] and in data set [5] was above 100 µM throughout. On to `C=CCN(CC(=O)O)c1c(N)c(=O)c1=O`, for which the results for the half-maximal inhibitory concentration (IC50) (at Glutamate NMDA receptor [1]; in [5]; in data set [10]) were 10 µM, above 100 µM and above 100 µM, respectively.

`O=C(O)CCNc1c(O)c(=O)/c1=N\Cc1ccccc1` came in with an IC50 on Glutamate NMDA receptor [1] above 100 µM.

`NC(CCCCCP(=O)(O)O)C(=O)O` (stereo not drawn) [AP-7] came in with an ED50 in the data set filed under Mus musculus [11] of 38 mg/kg. For the same compound, at Glutamate NMDA receptor [1], the IC50 came out at 0.39 µM. At Glutamate NMDA receptor [12], `O=C(O)C1CN(CCCP(=O)(O)O)CCN1` (stereo not drawn) displayed an IC50 of 45 µM.
